Test results from ChEMBL document CHEMBL1124900, “Synthesis of substituted 7,12-dihydropyrido[3,2-b:5,4-b']diindoles: rigid planar benzodiazepine receptor ligands with inverse agonist/antagonist properties” (J Med Chem, 1990).

Legend:
[1] = molecular target: GABA-A receptor; anion channel; test: In vitro potency measured against [3H]diazepam at the benzodiazepine receptor in rat
Summary of the method: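 Male Sprague-Dawley rats (175-250 g); cerebral cortex homogenized in 50 mM Tris-HCl pH 7.4 and washed by repeated centrifugation at 2000g. Membranes incubated with 2 nM [3H]diazepam for 60-90 min at 0-4 °C, then filtered. Nonspecific binding defined with 10 µM flunitrazepam. Six or more concentrations; IC50 from Hill plots; mean of at least three determinations.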

[2] = Partition coefficient (logP); type: physicochemical; details: octanol/water
Summary of the method: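 Crude octanol/water log P calculated from tabulated fragmentation constants; for one hydroxy analogue also determined experimentally.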

Mus musculus [3] = test: Antagonism of Diazepam (2.5 mg/kg) anticonvulsant effects in mice treated with PTZ (80 mg/kg); type: functional
Summary of the method: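 Male NIH mice in groups of 10 received graded ip doses in Emulphor/saline 1:9, or vehicle. Diazepam 2.5 mg/kg ip followed 15 min later, then PTZ 80 mg/kg 15 min after that. ED50 is the dose antagonizing diazepam's protection against tonic/clonic convulsions in 50% of mice. Highest dose tested was 30 or 40 mg/kg.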

Mus musculus [4] = test: Convulsant effects in mice treated with PTZ (40 mg/kg) dose; type: functional
[5] = molecular target: GABA-A receptor; anion channel; test: In vitro inhibition of [3H]flunitrazepam binding to rat GABA-A Benzodiazepine receptor; type: protein-complex assay

| SMILES | IC50 [1] [nM] | other results |
| --- | --- | --- |
| CC(C)(C)C(=O)Oc1ccc2c(c1)[nH]c1c3c4ccccc4nc-3c[nH]c12 | – | IC50 [5]: 200 nM; ED50 (Mus musculus [4]): 17.5 mg/kg |
| Brc1ccc2[nH]c3c4c5ccccc5nc-4c[nH]c3c2c1 | 750 | – |
| Fc1ccc2c(c1)[nH]c1c3c4ccccc4nc-3c[nH]c12 | – | logP [2]: 4.01; ED50 (Mus musculus [3]): > 30 mg/kg; ED50 (Mus musculus [4]): > 30 mg/kg |
| c1ccc2c(c1)[nH]c1c2ncc2[nH]c3ccccc3c21 | – | logP [2]: 3.87 |
| c1ccc(COc2ccc3c(c2)[nH]c2c3ncc3[nH]c4ccccc4c32)cc1 | > 4000 | – |
| c1ccc(COc2cccc3[nH]c4c5c6ccccc6nc-5c[nH]c4c23)cc1 | > 4000 | – |
| c1ccc(COc2ccc3[nH]c4c5c6ccccc6nc-5c[nH]c4c3c2)cc1 | 1600 | – |
| Brc1ccc2[nH]c3c(ncc4[nH]c5ccc(Br)cc5c43)c2c1 | > 320 | – |
| Nc1ccc2[nH]c3c[nH]c4c5cc(Cl)ccc5nc-4c3c2c1 | > 350 | – |
| Oc1cccc2[nH]c3c4c5ccccc5nc-4c[nH]c3c12 | 578 | – |
| Cn1c2ccccc2c2c3nc4ccccc4c-3[nH]cc21 | 1140 | – |
| O=[N+]([O-])c1ccc2[nH]c3c[nH]c4c5cc(Cl)ccc5nc-4c3c2c1 | 1190 | – |
| O=S(=O)(O)c1ccc2[nH]c3c(ncc4[nH]c5ccc(S(=O)(=O)O)cc5c43)c2c1 | 5000 | – |
| Clc1ccc2[nH]c3c[nH]c4c5cccc(Cl)c5nc-4c3c2c1 | 310 | – |
| Clc1ccc2c(c1)[nH]c1c2ncc2[nH]c3ccccc3c21 | – | logP [2]: 4.58; ED50 (Mus musculus [4]): > 30 mg/kg |
| Cc1cccc2[nH]c3c4c5ccccc5nc-4c[nH]c3c12 | > 5000 | – |

Second part, led by results:

| IC50 [1] [nM] | SMILES | other results |
| --- | --- | --- |
| 157 | Cn1c2ccccc2c2[nH]cc3nc4ccccc4c-3c21 | – |
| 8 | COc1ccc2c(c1)[nH]c1c3c4ccccc4nc-3c[nH]c12.Cl | logP [2]: 4.04; ED50 (Mus musculus [3]): 3.9 mg/kg; ED50 (Mus musculus [4]): 7 mg/kg |
| 83 | Cc1cccc2c1[nH]c1c3c4ccccc4nc-3c[nH]c12 | – |
| 44 | Nc1ccc2[nH]c3c[nH]c4c5ccccc5nc-4c3c2c1 | – |
| 114 | Oc1ccc2[nH]c3c4c5ccccc5nc-4c[nH]c3c2c1 | ED50 (Mus musculus [3]): > 40 mg/kg; ED50 (Mus musculus [4]): > 40 mg/kg |
| 8 | Cc1ccc2c(c1)[nH]c1c3c4ccccc4nc-3c[nH]c12 | logP [2]: 4.53; ED50 (Mus musculus [3]): > 40 mg/kg; ED50 (Mus musculus [4]): > 40 mg/kg |
| 6 | Fc1ccc2[nH]c3c4c5ccccc5nc-4c[nH]c3c2c1 | logP [2]: 4.01; ED50 (Mus musculus [4]): > 30 mg/kg |
| 6 | Brc1ccc2[nH]c3cnc4c5ccccc5[nH]c4c3c2c1 | – |
| 98 | Nc1ccc2[nH]c3c[nH]c4c5ccc(Cl)cc5nc-4c3c2c1 | – |
| 28 | Brc1cccc2c1[nH]c1c3c4ccccc4nc-3c[nH]c12 | – |
| 126 | O=[N+]([O-])c1ccc2[nH]c3c[nH]c4c5ccc(Cl)cc5nc-4c3c2c1 | – |
| 250 | CCc1nc2c3ccccc3[nH]c2c2c1[nH]c1ccccc12 | – |
| 6 | Oc1ccc2c(c1)[nH]c1c3c4ccccc4nc-3c[nH]c12 | logP [2]: 0.95; ED50 (Mus musculus [3]): > 40 mg/kg; ED50 (Mus musculus [4]): > 40 mg/kg |
| 224 | Cc1ccc2[nH]c3c4c5ccccc5nc-4c[nH]c3c2c1 | – |
| 250 | COc1cccc2[nH]c3c4c5ccccc5nc-4c[nH]c3c12 | – |
| 4 | O=[N+]([O-])c1ccc2[nH]c3c[nH]c4c5ccccc5nc-4c3c2c1 | – |
| 19 | Brc1ccc2c(c1)[nH]c1c3c4ccccc4nc-3c[nH]c12 | logP [2]: 4.73; ED50 (Mus musculus [3]): > 40 mg/kg; ED50 (Mus musculus [4]): > 40 mg/kg |
